Reference: ChEMBL document CHEMBL5661985, “In silico design of novel probes for the atypical opioid receptor MRGPRX2” (Nat Chem Biol, 2017)
Activity calls are given as the source filed them. No cut-off for these calls is given here. Where a SMILES comes first, the peptide text is derived from it.

Key:
[1] = target: T1, Mas-related G-protein coupled receptor member X2 (Homo sapiens, UniProt Q96LB1); assay: Agonist activity at N-terminal Flag-tagged human MRGPRX2 receptor expressed in tetracycline-induced FLP-IN/T-REX 293 cells assessed as increase in intracellular calcium release by FLIPR assay; format: functional, cell-based; settings: read-out: pEC50 (converted)
T1 sequence (Q96LB1 whole entry): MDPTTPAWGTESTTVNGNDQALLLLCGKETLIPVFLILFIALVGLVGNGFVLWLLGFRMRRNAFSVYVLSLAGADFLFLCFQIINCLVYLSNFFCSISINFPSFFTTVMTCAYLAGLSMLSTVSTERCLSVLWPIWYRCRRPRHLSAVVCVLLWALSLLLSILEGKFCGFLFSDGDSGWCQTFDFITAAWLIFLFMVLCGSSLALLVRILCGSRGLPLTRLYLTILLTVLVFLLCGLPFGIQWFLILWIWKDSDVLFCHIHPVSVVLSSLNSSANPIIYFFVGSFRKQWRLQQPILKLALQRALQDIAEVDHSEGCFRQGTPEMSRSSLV

[2] = target: T2, Mas-related G-protein coupled receptor member X2 (Homo sapiens) (UniProt Q96LB1); assay: Agonist activity at N-terminal Flag-tagged human MRGPRX2 receptor expressed in FLP-IN/T-REX 293 cells assessed as increase in intracellular calcium release by FLIPR assay; format: functional, cell-based; settings: filed as agonist
T2 sequence (whole entry): T1 sequence (Q96LB1 whole entry)
Outline: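 FLIPR calcium: FLP-IN/T-REX HEK-293-T stable line with N-terminal FLAG codon-optimized receptor, induced 24 h with 1 μg/mL tetracycline in 1% dialyzed FBS (uninduced cells as control); FLIPR calcium dye plus 2.5 mM probenecid 1 h 37°C; 10 s baseline, then drug in HBSS/20 mM HEPES/probenecid pH 7.4, 16-point curve 10 μM to 0.003 nM; fluorescence 120 s; fold over basal, n=3 triplicate.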

[3] = target: T1, Mas-related G-protein coupled receptor member X2; assay: Agonist activity at MRGPRX2 (unknown origin) expressed in HTLA cells assessed as induction of beta-arrestin 2 recruitment incubated for 18 to 24 hrs by PRESTO-Tango assay; format: functional, cell-based; settings: read-out: pEC50 (converted)
Flp-In-T-REx-293 = assay: Agonist activity at rodent MRGPRB2 receptor expressed in tetracycline-induced FLP-IN/T-REX 293 cells assessed as increase in intracellular calcium release at 0.003 to 100000 nM by FLIPR assay; format: cell-based; settings: Rodentia, filed as agonist, dose 0.003-100000 nM
HTLA = assay: Agonist activity at […] expressed in HTLA cells assessed as induction of beta-arrestin 2 recruitment incubated for 18 to 24 hrs by PRESTO-Tango assay; format: cell-based; settings: Rodentia, filed as agonist, time 18-24 hrs
Outline: (§1)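 β-arrestin2 recruitment by PRESTO-Tango: HTLA cells transiently transfected (calcium phosphate) with codon-optimized MRGPRX2-Tango (WT or point mutant) or MRGPRB2-Tango, plated next day 20,000 cells/well on poly-L-lysine; drug in HBSS/20 mM HEPES/0.3% BSA pH 7.4 for 18–24 h; Bright-Glo luminescence (RLU); curves n=3 in triplicate, mutants n=4 in triplicate.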

[4] = target: T2, Mas-related G-protein coupled receptor member X2 (Homo sapiens); assay: Agonist activity at MRGPRX2 (unknown origin) expressed in HTLA cells assessed as induction of beta-arrestin 2 recruitment at 10 uM incubated for 18 to 24 hrs by PRESTO-Tango assay; format: functional, cell-based; settings: filed as agonist, time 18-24 hrs; outline: as §1
[5] = target: T2, Mas-related G-protein coupled receptor member X2 (Homo sapiens); assay: Agonist activity at MRGPRX2 receptor in human LAD2 cells assessed as increase in intracellular calcium release by FLIPR assay; format: functional, cell-based; settings: filed as agonist
Outline: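 LAD2 human mast cells seeded 50,000/well in Tyrode's buffer with calcium dye, 1 h before drug; 10 s baseline, drug added, fluorescence followed 120 s; expressed as fold calcium release over baseline; n=3 in triplicate.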

[6] = target: T2, Mas-related G-protein coupled receptor member X2 (Homo sapiens); assay: Agonist activity at MRGPRX2 receptor in human LAD2 cells transfected with MRGPRX2 siRNA assessed as increase in degranulation incubated for 30 mins by beta-hexosaminidase assay; format: functional, cell-based
Outline: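 LAD2 cells (1.2 million/well) transfected with 25 nM MRGPRX2 siRNA pool or non-targeting pool, 72 h; 200,000 cells taken for β-hexosaminidase assay with EC80 concentration of agonist, 30 min 37°C; knockdown checked by qRT-PCR on 1 million cells; fold change % degranulation versus DMSO; two-way ANOVA with Sidak test.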

With `CC[C@H](C)[C@H](N)C(=O)N[C@@H](CC(N)=O)C(=O)N[C@@H](CC(C)C)C(=O)N[C@@H](CCCCN)C(=O)N[C@@H](C)C(=O)N[C@@H](CC(C)C)C(=O)N[C@@H](C)C(=O)N[C@@H](C)C(=O)N[C@@H](CC(C)C)C(=O)N[C@@H](C)C(=O)N[C@@H](CCCCN)C(=O)N[C@@H](CCCCN)C(=O)N[C@H](C(=O)N[C@@H](CC(C)C)C(N)=O)[C@@H](C)CC` the EC50 [1] was 11.7 µM, the Activity [2] was “Active” and the EC50 [3] was over 31.6 µM.

`COC1=CC2CN(C)CCC2C=C1` (stereo unspecified) was tested, and the EC50 [1] was 1.62 µM.

In the case of `C[C@@H](O)[C@@H]1NC(=O)[C@H](CCCCN)NC(=O)[C@H](Cc2c[nH]c3ccccc23)NC(=O)[C@H](Cc2ccccc2)NC(=O)[C@H](Cc2ccccc2)NC(=O)[C@H](CC(N)=O)NC(=O)[C@H](CCCCN)NC(=O)[C@@H](NC(=O)[C@@H]2CCCN2)CSSC[C@@H](C(=O)N[C@@H](CCCCN)C(=O)O)NC(=O)[C@H](CO)NC(=O)[C@H](CO)NC(=O)[C@H](Cc2ccccc2)NC1=O` (HELM PEPTIDE1{P.C.K.N.F.F.W.K.T.F.S.S.C.K}$PEPTIDE1,PEPTIDE1,2:R3-13:R3$$$V2.0), the EC50 [1] is reported as 0.417 µM, the EC50 [3] is reported as 0.145 µM and the Activity (Flp-In-T-REx-293) is reported as “Active”. The Activity (HTLA) was “Active”.

In the case of `CN(C)C1CCN(c2cc(-c3ccccc3)nc3ccnn23)C1` (racemic), the Activity [4] is reported as “Active”, the Activity [5] is reported as “Active” and the Activity [6] is reported as “inactive”.
